In ChEMBL document CHEMBL1129500, “Substituted 2,5'-Bi-1H-benzimidazoles: topoisomerase I inhibition and cytotoxicity” (J Med Chem, 1996) one finds REC and IC50 data, which are given here for 18 compounds.

In assay [1] the test system is DNA topoisomerase 1 (Bos taurus). The assay is described as follows: Effective concentration against Topoisomerase-I (purified from calf thymus gland) mediated DNA cleavage relative to Hoechst 33342.
The test system of assay [2] is RPMI 8402. The assay is described as follows: Cytotoxicity against human lymphoblast cell line RPMI 8402. Type of assay: functional, cell-based. An outline of the steps: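 RPMI 8402 human lymphoblasts grown in suspension at 37 °C, 5% CO2, in RPMI with 10% heat-inactivated FBS, 2 mM L-glutamine, penicillin and streptomycin. Seeded at 2000 cells/well and exposed to drug continuously for 4 days. Viability read by MTT tetrazolium microtiter assay, giving IC50. Highest dose tested 25 µM.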

A word on the IC50: it is the concentration at which inhibition is half-maximal.

Each structure is given as a SMILES string.

In the case of `Cc1ccccc1-c1nc2cc(-c3nc4cc(C#N)ccc4[nH]3)ccc2[nH]1`, the REC in assay [1] was more than 100. Half-maximal inhibition in assay [2] (IC50) was put at 1200 nM.

As to `CN1CCN(c2ccc3[nH]c(-c4ccc5[nH]c(-c6ccccc6)nc5c4)nc3c2)CC1`, the REC in assay [1] was 1. Also, the concentration for half-maximal inhibition (IC50) in assay [2] came to 490 nM.

Compound `CN1CCN(c2ccc3[nH]c(-c4ccc5[nH]c(-c6ccc7ccccc7c6)nc5c4)nc3c2)CC1` returned an REC in assay [1] of 10. This compound yielded an IC50 in assay [2] of 110 nM.

In the case of `Cc1ccccc1-c1nc2cc(-c3nc4cc(N5CCN(C)CC5)ccc4[nH]3)ccc2[nH]1`, the REC in assay [1] was determined as 10. Also, half-maximal inhibition in assay [2] (IC50) was put at 590 nM.

As to `Cc1cccc(-c2nc3cc(-c4nc5cc(C#N)ccc5[nH]4)ccc3[nH]2)c1`, in assay [1], the REC is 100. In addition, the IC50 in assay [2] was determined as 860 nM.

For `N#Cc1ccc2[nH]c(-c3ccc4[nH]c(-c5ccccc5)nc4c3)nc2c1`, the REC in assay [1] is more than 100. The same compound came in with a half-maximal inhibitory concentration (IC50) in assay [2] of more than 25000 nM.

`CN1CCN(c2ccc3[nH]c(-c4ccc5[nH]c(-c6cccc7ccccc67)nc5c4)nc3c2)CC1`: the REC in assay [1] is 20. The IC50 in assay [2] amounted to 330 nM.

On to `Cc1ccc(-c2nc3cc(-c4nc5cc(N6CCN(C)CC6)ccc5[nH]4)ccc3[nH]2)cc1`, for which the REC in assay [1] was determined as 1. The same compound yielded a half-inhibitory concentration (IC50) in assay [2] of 830 nM.

In assay [1], `N#Cc1ccc2[nH]c(-c3ccc4[nH]c(-c5ccc6ccccc6c5)nc4c3)nc2c1` yielded an REC of 10. Also, it took 130 nM to reach half-maximal inhibition in assay [2] (IC50).

Consider `Cc1ccccc1-c1nc2cc(-c3nc4cc(C(N)=O)ccc4[nH]3)ccc2[nH]1`, for which, in assay [1], the REC was 100. Moreover, the midpoint of inhibition in assay [2], the IC50, lay at 8200 nM.

In the case of `Cc1ccc(-c2nc3cc(-c4nc5cc(C(N)=O)ccc5[nH]4)ccc3[nH]2)cc1`, in assay [1], the REC is 10. The compound also displayed an IC50 in assay [2] of more than 25000 nM.

The compound `N#Cc1ccc2[nH]c(-c3ccc4[nH]c(-c5cccc6ccccc56)nc4c3)nc2c1` gave an REC in assay [1] of 10. In assay [2], the IC50 was 650 nM.

In assay [1], `Cc1ccc(-c2nc3cc(-c4nc5cc(C#N)ccc5[nH]4)ccc3[nH]2)cc1` yielded an REC of 1. The same compound showed an IC50 in assay [2] of 570 nM.

As to `NC(=O)c1ccc2[nH]c(-c3ccc4[nH]c(-c5ccc6ccccc6c5)nc4c3)nc2c1`, the REC in assay [1] came out at 100. In assay [2], this compound showed an IC50 of 740 nM.

As for `NC(=O)c1ccc2[nH]c(-c3ccc4[nH]c(-c5cccc6ccccc56)nc4c3)nc2c1`, the REC in assay [1] turned out to be 20. This compound registered an IC50 in assay [2] of 3700 nM.

In assay [1], `NC(=O)c1ccc2[nH]c(-c3ccc4[nH]c(-c5ccccc5)nc4c3)nc2c1` showed an REC of 10. The compound also yielded a concentration for half-maximal inhibition (IC50) in assay [2] of more than 25000 nM.

Compound `Cc1cccc(-c2nc3cc(-c4nc5cc(N6CCN(C)CC6)ccc5[nH]4)ccc3[nH]2)c1` returned an REC in assay [1] of 1. This compound yielded a half-maximal inhibitory concentration (IC50) in assay [2] of 360 nM.

For `Cc1cccc(-c2nc3cc(-c4nc5cc(C(N)=O)ccc5[nH]4)ccc3[nH]2)c1`, the REC in assay [1] amounted to 100. The IC50 in assay [2] came out at 8200 nM.
